From ChEMBL document CHEMBL4665645, “Role of the NMDA Receptor in the Antitumor Activity of Chiral 1,4-Dioxane Ligands in MCF-7 and SKBR3 Breast Cancer Cells” (ACS Med Chem Lett, 2019) come the findings set out here.

Each structure is given as a SMILES string. Calls of active or inactive are those of the source. Where only a bound is given, the exact number is not on record here.

The test system of series [1] is SK-BR-3. Put plainly: Cytotoxicity against human SK-BR-3 cells assessed as reduction in cell viability incubated for 48 hrs by SRB assay. It is filed as functional. A digest of the protocol:
(§1)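 Followed the NCI SRB protocol: cells exposed 48 h to a range of concentrations. GI50 is the concentration giving 50% net growth inhibition; TGI is 100% growth inhibition; LC50 kills 50% of initial cells. Mean ± SE of three separate experiments.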
For orientation: In SRB staining, fixed cells bind dye roughly in proportion to their protein.

The subject of series [2] is MCF7. Put plainly: Cytotoxicity against human MCF7 cells assessed as reduction in cell viability after 48 hrs by SRB assay. Format: functional. In a few lines:
as §1

The test system of series [3] is MCF7. Put plainly: Cytotoxicity against siNMDA receptor transfected human MCF7 cells assessed as reduction in cell viability after 48 hrs by SRB assay. It is filed as functional. In a few lines:
(§2)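 GluN1 subunit knocked down by siNMDA R transfection, confirmed by qRT-PCR and Western blot; compared with untransfected cells. SRB viability read after 48 h exposure to a range of concentrations. Mean ± SE of three separate experiments.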

A short description of series [4]: Apparent permeability in human Caco2 cells. Format: ADME, cell-based. As to conditions: caco-2.
The nature of series [5]: Metabolic stability in human liver microsomes. It is filed as ADME, Microsome. On the technique in general: Liver microsomes are a subcellular fraction often used to study metabolism.
The test system of series [6] is SK-BR-3. The series is described as follows: Induction of apoptosis in human SK-BR-3 cells transfected with siNMDA receptor after 72 hrs by Annexin V-FITC/propidium iodide staining-based flow cytometric analysis. It is filed as functional, cell-based. A general note: Flow cytometry measures light scatter and fluorescence of single cells or particles in a stream.
The test system of series [7] is SK-BR-3. Put plainly: Induction of apoptosis in human SK-BR-3 cells transfected with siNMDA receptor assessed as active caspase-3 level incubated for 72 hrs by Western blot analysis. It is filed as functional, cell-based. A digest of the protocol:
(§3)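 Cells transfected with siNMDA R (GluN1) or left untransfected, then treated 72 h (MCF-7 100 μM, SKBR3 25 μM) or left untreated. Cleaved caspase-3 detected by immunoblot; densitometry normalised to GAPDH; p < 0.01 threshold.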

Series [8] deals with SK-BR-3. Put plainly: Cytotoxicity against siNMDA receptor transfected human SK-BR-3 cells assessed as reduction in cell viability after 48 hrs by SRB assay. It is filed as functional. In a few lines: as §2
In series [9] the test system is MCF7. Put plainly: Induction of apoptosis in human MCF7 cells transfected with siNMDA receptor after 72 hrs by Annexin V-FITC/propidium iodide staining-based flow cytometric analysis. It is filed as functional, cell-based.
The subject of series [10] is MCF7. The series is described as follows: Induction of apoptosis in human MCF7 cells transfected with siNMDA receptor assessed as active caspase-3 level incubated for 72 hrs by Western blot analysis. Format: functional, cell-based. A digest of the protocol:
as §3

A short description of series [11]: Displacement of [3H]-(+)-MK-801 from PCP binding site of NMDA receptor in pig brain cortex membranes after 120 mins by scintillation counting analysis. It is filed as cell membranes, Sus scrofa, Cerebral cortex, Membrane.

In general, GI50 refers to the concentration giving 50% growth inhibition. As usually defined, the TGI is the concentration giving total growth inhibition. As usually defined, the Ki is the dissociation constant of the complex between target and ligand, obtained from inhibition or displacement.

As for `C[C@]12N[C@H](Cc3ccccc31)c1ccccc12` [DIZOCILPINE], in the series with SK-BR-3 [1], the 50% growth inhibitory concentration (GI50) is above 300 µM and the TGI was above 300 µM. In the series with MCF7 [2], the GI50 was above 300 µM and the TGI is above 300 µM.

As to `NC[C@@H]1COCC(c2ccccc2)(c2ccccc2)O1`, the GI50 with MCF7 [3] was found to be 210 µM; in the series with SK-BR-3 [1] it was 74 µM; in the series on MCF7 [2], 250 µM; in the series with SK-BR-3 [8] it was 66 µM. Besides, in [4], the permeability entry was “Permeable”. Moreover, in series [5], the Stabilty result was “Stable”. The Activity entry in the series with SK-BR-3 [1] and in the series on MCF7 [2] was “Dose-dependent effect” throughout. The result with SK-BR-3 [6], in the series on SK-BR-3 [7], in the series with MCF7 [9] and in the series on MCF7 [10] was Active. The Ki in series [11] was found to be 0.497 µM.

Regarding `NC[C@@H]1COC[C@](c2ccccc2)(C2CCCCC2)O1` (relative stereo), in the series with SK-BR-3 [1], the GI50 was found to be 25.8 µM, the LC50 (concentration killing 50% of initial cells) is above 300 µM and the total growth inhibition concentration (TGI) was 180 µM. In the series on MCF7 [2], the GI50 amounted to 89.7 µM, the LC50 (concentration killing 50% of initial cells) came to 244 µM and the concentration for total growth inhibition (TGI) is 148 µM.

For the molecule `NC[C@H]1COC[C@](c2ccccc2)(C2CCCCC2)O1` (relative stereo), in the series on SK-BR-3 [1], the GI50 is 23.8 µM, the LC50 (concentration killing 50% of initial cells) is above 300 µM and the TGI was found to be 192 µM. Moreover, in the series with MCF7 [2], the GI50 stood at 65.3 µM, the LC50 (concentration killing 50% of initial cells) was 176 µM and the total growth inhibition concentration (TGI) came to 107 µM.
